In ChEMBL document CHEMBL3425457, “Identification of Novel ROS Inducers: Quinone Derivatives Tethered to Long Hydrocarbon Chains” (J Med Chem, 2015) one finds Activity data, which are given here for two compounds.

Each structure is given as a SMILES string. Calls of active or inactive are those of the source. The calls are words filed in the database; no cut-off is given here.

Holding throughout (format): functional, cell-based
Test [1] concerns A549. Description: Induction of ROS production in human A549 cells after 3 hrs by DCF-DA staining-based fluorescence assay. The method, boiled down: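 For probe imaging, A549 cells were seeded on cover glass at 1 × 10⁶ per well and grown 18–24 h. They were treated for 3 h, then stained 30 min with 10 μM DCF-DA, DHE or APF. Cells were fixed in 4% formaldehyde for 20 min, washed twice with PBS and viewed by fluorescence microscopy.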

Test [2] relates to A549. Description: Increase in oxidized […] level in human A549 cells at 10 uM after 4 hrs by luminescence assay. The method, boiled down: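 Cellular GSH and GSSG levels were measured in A549 cells after 4 h of compound treatment.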
Test [3] deals with A549. Briefly: Induction of apoptosis in human A549 cells assessed as decrease in Bcl2 level after 48 hrs by Western blot analysis. The method in brief: (§1)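 Western blotting. Cells were seeded at 6 × 10⁵ per 60 mm dish overnight, then treated with a dose series at 37 °C in 5% CO2 for 48 h. RIPA lysates were BCA-quantified and 25–50 μg was resolved by SDS-PAGE onto PVDF. Membranes were blocked in TBS/T with 5% milk, probed with primary antibody overnight at 4 °C and HRP secondary at 1:2000 for 1 h, and detected by ECL.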
Background: A western blot detects proteins with antibodies after separation by electrophoresis.

Test [4] can be described thus: Induction of ROS production in HFF1 cells at 10 uM after 3 hrs by DCF-DA staining-based fluorescence assay relative to DMSO treated control. The following applies: Homo sapiens, HFF-1. The method, boiled down: (§2)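 HFF-1 fibroblasts were grown on cover glass at 1 × 10⁶ per well for 18–24 h and exposed to compound for 3 h. They were then stained with 10 μM DCF-DA for 30 min. Cells were fixed in 4% formaldehyde for 20 min, PBS-washed and imaged by fluorescence microscopy.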

The subject of test [5] is A549. Description: Induction of apoptosis in human A549 cells assessed as increase in BAK level after 48 hrs by Western blot analysis. The method in brief:
as §1

Test [6] is described as follows: Induction of ROS production in HFF1 cells at 2 uM after 3 hrs by DCF-DA staining-based fluorescence assay relative to DMSO treated control. The following applies: Homo sapiens, HFF-1. The method, boiled down:
as §2

The test system of test [7] is HCT-116. Description: Induction of apoptosis in human HCT116 cells assessed as increase in p53 level after 48 hrs by Western blot analysis in presence of 10 mM NAC or 0.5 mM AA. The method in brief: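 A549 or HCT-116 cells were pretreated with 10 mM NAC or 0.5 mM ascorbic acid, then given compound at 10 μM for 48 h. Cleaved PARP and p53 were assessed by western blot of RIPA lysates (25–50 μg protein, SDS-PAGE, PVDF, milk blocking, primary antibody overnight at 4 °C, HRP secondary, ECL).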

The test system of test [8] is A549. Description: Induction of apoptosis in human A549 cells at 10 uM after 48 hrs by FACS analysis. A general note: A flow cytometer gives signals particle by particle.
Test [9] has as its system HCT-116. Description: Induction of apoptosis in human HCT116 cells at 10 uM after 48 hrs by FACS analysis.

`CCCCCC/C=C\CCCCCCCCCc1cc(O)cc(OC)c1O`: the result in the test on A549 [1] and in the test with A549 [2] was Active. Further, the Activity entry in the test with A549 [3] and with A549 [5] was “Dose-dependent effect” throughout. The outcome (in [4]; in test [6]; with HCT-116 [7]) was inactive.

As to `CCCCCC/C=C\CCCCc1cc(O)cc(OC)c1O`, the Activity entry in the test with A549 [3] and in the test with A549 [5] was “Dose-dependent effect” throughout. In addition, the outcome with A549 [8] and in the test on HCT-116 [9] was Active. In addition, the outcome with HCT-116 [7] was inactive.
